Screening results: PubChem BioAssay, Broad Institute
E-selectin induc: E-selectin induction in HUVECs, primary screen, imaging, HUVEC, immunofluorescence imaging, single point; normalized: neutral wells 0, TNF-alpha wells 100; activation, % at 7.58 µM; hit rate 0.37% among 260,000;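 active means mean E-selectin-positive cell signal at least 10% of the positive control, reached in at least 60% of replicates, without over 20% cell loss; inconclusive means no rule given, readout overlaps actives, possibly toxicity-flagged; inactive means the rest, including those meeting only one limit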
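Read-out: % PE-positive cells | Test system: HUVEC | Doses: One compound dose added by pin transfer | Buffer or medium: EGM-2 over gelatin coat | Signal: Immunofluorescence imaging | Benchmarks: TNF-alpha, DMSO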
DENV2 CPE: inhibitors of DENV2 cytopathic effect, primary screen, cell-based, plate reader, single concentration | DENV2-infected cells, cytopathic effect rescue | CPE inhibition, % at 9.99 µM | hit rate 1.7% among 350,000; in the data active means CPE inhibition above about 20%, passing the limit was not always enough; inconclusive means no clear call, values can overlap the other calls; tested in BHK-21 cells;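 further: 0% = median of neutral control wells and 100% = median of positive control wells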
PglD DTNB: C. jejuni PglD acetyltransferase inhibitors, primary screen, biochemical, DTNB colorimetric, single point | UDP-N-acetylbacillosamine N-acetyltransferase PglD (Campylobacter jejuni) | purified PglD enzyme, DTNB colorimetric CoA detection | inhibition, % at 12.5 µM | hit rate 0.098% among 360,000 | AID 602405, 2012; in the data active means inhibition above about 16%, passing the limit was not always enough; inconclusive means no clear call, values can overlap the other calls
SIRT5 inh: SIRT5 desuccinylase inhibitors, primary screen, biochemical, fluorescence imaging, single point, set 5. Purified SirT5, succinyl-peptide AMC, trypsin-coupled fluorescence. hit rate 1.1% among 330,000. NAD-dependent protein deacylase sirtuin-5, mitochondrial (Homo sapiens), Q9NXA8. inhibition, % at 15 µM. AID 652115, 2013; in the data active means inhibition above about 15%; inconclusive means no clear call, values can overlap the other calls
ERAP1 HTS inh: human ERAP1 aminopeptidase inhibitors, primary screen, biochemical, single point, plate reader; hit rate 0.15% among 340,000; recombinant ERAP1, Leu-AMC fluorescence, 60 min; Endoplasmic reticulum aminopeptidase 1 (Homo sapiens), Q9NZ08; inhibition, % at 10.7 µM;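 active means mean replicate inhibition of at least 30%, or all replicates individually reaching that 30% level; inactive means mean below 30% and not every replicate reaching it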;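 further: 0% = neutral control wells and 100% = L-leucinethiol positive control wells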
Target sequence (Q9NZ08 whole entry, looked up): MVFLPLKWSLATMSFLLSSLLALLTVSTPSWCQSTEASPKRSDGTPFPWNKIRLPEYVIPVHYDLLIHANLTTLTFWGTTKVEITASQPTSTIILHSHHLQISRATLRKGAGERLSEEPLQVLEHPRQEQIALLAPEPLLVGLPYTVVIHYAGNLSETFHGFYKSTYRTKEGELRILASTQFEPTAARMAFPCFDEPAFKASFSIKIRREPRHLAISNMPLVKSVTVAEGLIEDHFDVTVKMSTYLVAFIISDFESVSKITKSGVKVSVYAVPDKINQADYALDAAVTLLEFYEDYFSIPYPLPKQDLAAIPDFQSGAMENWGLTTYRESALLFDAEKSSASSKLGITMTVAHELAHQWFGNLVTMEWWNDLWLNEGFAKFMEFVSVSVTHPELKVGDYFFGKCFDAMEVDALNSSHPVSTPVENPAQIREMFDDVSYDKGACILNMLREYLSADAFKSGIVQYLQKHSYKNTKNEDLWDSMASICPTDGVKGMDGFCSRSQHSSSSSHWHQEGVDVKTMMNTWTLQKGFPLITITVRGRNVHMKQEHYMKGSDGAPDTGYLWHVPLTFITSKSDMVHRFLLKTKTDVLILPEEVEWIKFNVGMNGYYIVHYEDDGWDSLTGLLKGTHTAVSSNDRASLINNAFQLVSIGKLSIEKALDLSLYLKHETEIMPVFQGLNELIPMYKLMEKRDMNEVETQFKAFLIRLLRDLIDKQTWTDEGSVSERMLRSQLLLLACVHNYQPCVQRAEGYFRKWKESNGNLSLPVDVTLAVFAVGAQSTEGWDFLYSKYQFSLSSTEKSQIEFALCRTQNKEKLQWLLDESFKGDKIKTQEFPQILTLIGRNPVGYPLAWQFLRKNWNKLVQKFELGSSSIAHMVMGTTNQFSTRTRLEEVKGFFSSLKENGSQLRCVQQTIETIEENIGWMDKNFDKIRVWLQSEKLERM
* = called active by the depositor; ? = inconclusive; . = no result given. Compounds with a hit are over-represented: about 2.5% of the library has one in this group of screens.

SMILES	E-selectin induc	DENV2 CPE	PglD DTNB	SIRT5 inh	ERAP1 HTS inh
C[C@@H]1CN([C@@H](C)CO)C(=O)Cc2cc(NS(=O)(=O)c3ccc(F)cc3)ccc2O[C@@H]1CN(C)Cc1ccc(C(F)(F)F)cc1	0.0	1.0	1.6	18.3*	-2.3
Cc1ccc2nc(-c3ccc(C#N)cc3)c(Cc3ccccc3C(F)(F)F)n2c1	0.2	63.0*	-3.4	0.6	-1.1
CC(C)NC(=O)N[C@@H]1C=C[C@H](CC(=O)O)O[C@H]1CO	-0.4	?	-2.2	7.2	2.1
COc1ccc(C)cc1NC(=O)C1CCN(S(=O)(=O)c2cccc3cccnc23)CC1	.	27.7*	-0.2	.	-1.9
O=C(c1cnccn1)N1CC(=O)N2[C@H](CO)[C@@H](c3ccc(C4=CCCCC4)cc3)[C@@H]2C1	-0.2	11.0	.	28.4*	-0.7
O=C(Cc1cccc(NC(=O)C2CCN(C(=O)C3CCCCC3)CC2)c1)Nc1cccc(C(=O)N2CCOCC2)c1	-0.3	3.0	7.8	-1.6	.
COc1ccc(C)cc1NC(=O)c1cccc(C(=O)Nc2cc(C)ccc2OC)c1	0.3	-1.5	-3.6	15.8*	-3.4
O=C(CCSc1nnc(-c2ccccc2)o1)N1CCOCC1	.	26.8*	.	-1.0	-0.6
CCCCC(=O)NCCNC(=O)c1cc(OCC(F)(F)F)ccc1OCC(F)(F)F	.	.	-7.9	.	.
CCN(Cc1nc(-c2ccc(OC)cc2)no1)C(=O)c1ccc2c(c1)OCO2	0.0	6.8	-3.5	-0.3	6.0
[O-]/[N+](=C\c1ccccc1)c1ccc(Br)cc1	0.0	-3.8	-2.3	0.6	1.3
COc1ccc(NC(=O)N2CCCCN3[C@H](CO)[C@@H](c4ccc(-c5ccccc5F)cc4)[C@@H]3C2)cc1	-0.3	-6.8	-0.8	18.3*	0.3
Cc1ccc(Cc2c(-c3ccc(C)cc3)nc3ccc(Cl)cn23)cc1	0.1	24.6*	0.3	1.8	2.8
C[C@@H]1CN([C@H](C)CO)C(=O)c2cccc(NS(C)(=O)=O)c2O[C@H]1CN(C)Cc1ccc(Oc2ccccc2)cc1	3.8	4.7	-2.9	3.4	2.7
COc1ccc(C(=O)NCC(=O)OCc2ccccc2F)cc1	0.4	3.1	0.1	31.8*	0.0
COc1ccc(S(=O)(=O)N(C)C[C@H]2OCCCC[C@H](C)Oc3ccc(NS(C)(=O)=O)cc3C(=O)N([C@H](C)CO)C[C@@H]2C)cc1	0.0	20.2*	-1.0	-7.1	-1.4
O=C1Nc2ccccc2-c2nnnn2C1N1CCCC1 (stereo unspecified)	0.2	-15.0	.	17.9*	-0.9
CCOC(=O)c1cccc(NC(=O)c2cc(C)nn2-c2ccccc2)c1	40.7*	-0.5	-5.4	-3.5	-2.0
CCOc1cc(C(=O)NCc2ccncc2)cc(OCC)c1OCC	.	.	-1.4	.	.
C[C@H](CO)N1C[C@H](C)[C@@H](CN(C)C(=O)Nc2ccc(C(F)(F)F)cc2)Oc2ncc(/C=C/c3ccccc3)cc2C1=O	0.5	17.6	-2.0	-6.8	1.6
CCOC(=O)[C@]12CCCC=C1N(CCC1=CCCCC1)C(=O)[C@H](CC(=O)NCc1cccc3ccccc13)C2	-0.3	21.7*	.	-2.2	-0.6
Cc1ccc(S(=O)(=O)N(C)C[C@@H]2OCCCC[C@H](C)Oc3ccc(NC(=O)Nc4ccc(C(F)(F)F)cc4)cc3C(=O)N([C@H](C)CO)C[C@@H]2C)cc1	.	23.0*	5.3	5.0	2.0
C[C@H](CO)N1C[C@H](C)[C@H](CN(C)C(=O)Nc2ccc(C(F)(F)F)cc2)OCCCC[C@H](C)Oc2ccc(NC(=O)Nc3ccc4c(c3)OCO4)cc2C1=O	0.7	-2.4	-0.8	15.1*	1.8
CCCc1nnc(NC(=O)CCC(=O)N2CCC(Cc3ccccc3)CC2)s1	-0.2	0.0	-3.3	-0.8	2.5
Cc1ccc(NC(=O)CSCC(=O)Nc2ccc(S(=O)(=O)N3CCCC3)cc2)cc1	-1.2	-3.7	.	2.4	0.4
SMILES	E-selectin induc	DENV2 CPE	PglD DTNB	SIRT5 inh	ERAP1 HTS inh
O=C(CCc1nc2ccccc2c(=O)[nH]1)NNC(=O)c1ccccc1Cl	.	-2.4	.	-5.0	-0.3
COc1cccc(S(=O)(=O)N(C)C[C@H]2Oc3cc(C#CCN(C)C)ccc3S(=O)(=O)N([C@@H](C)CO)C[C@H]2C)c1	-0.1	-1.3	-5.7	3.0	3.6
C[C@@H]1CN([C@H](C)CO)C(=O)c2cc(C#CC3(O)CCCC3)cnc2O[C@@H]1CN(C)Cc1cccnc1	3.9	25.5*	.	0.7	1.8
O=C(NCC[C@H]1CC[C@@H](NC(=O)C2CCC2)[C@H](CO)O1)c1cnccn1	-0.1	-6.1	2.2	2.1	4.6
C[C@H](NC(=O)OCc1ccccc1)C(=O)NNC(=O)[C@H](C)NC(=O)OCc1ccccc1	0.0	0.2	-2.3	21.2*	-6.2
O=C(CSc1nnc(-c2ccncc2)o1)Nc1cccc(F)c1	.	13.3	1.2	-1.4	0.7
C[C@H]1CN([C@@H](C)CO)C(=O)c2cc(C#CC3CCCCC3)cnc2O[C@H]1CN(C)S(=O)(=O)c1cccc(F)c1	1.7	-4.8	-1.1	1.6	0.0
Cc1ccc(CNC(=O)CSCc2ccccc2)cc1	.	-8.5	-1.2	-6.0	1.5
COc1ccc(C#Cc2ccc([C@H]3[C@@H](CO)N4C(=O)CN(C(C)=O)C[C@H]34)cc2)cc1	-0.2	-3.1	.	26.3*	.
COc1ccc(CNC[C@H]2O[C@@H](n3ccc(=O)[nH]c3=O)[C@H](O)[C@@H]2O)cc1OC	0.0	-4.4	-2.3	.	2.7
Cc1ccc(S(=O)(=O)NCc2ccccc2)cc1C(=O)N1CCN(S(=O)(=O)c2ccccc2F)CC1	-0.1	58.1*	5.8	.	-1.7
O=C(N[C@H]1CC[C@H](CC(=O)N2CCCCC2)O[C@@H]1CO)c1ccccn1	-0.4	28.0*	.	-2.2	.
CC(=O)c1ccc(OCc2cn(CC(=O)c3ccc(O)cc3)nn2)c(C)c1	-2.6	-4.4	1.9	1.0	.
CCn1c(SCC(=O)Nc2ccc(C(=O)OC)cc2)nnc1-c1cccs1	.	.	0.5	.	.
CC(=O)C1C(c2ccc(O)cc2)NC(=O)NC1(O)C(F)(F)F (stereo unspecified)	7.7	1.1	-4.9	9.9	1.1
C/C=C/c1ccc([C@@H]2[C@H](CO)N(CC3CC3)C23CN(S(=O)(=O)CC)C3)cc1	-0.2	-10.8	.	22.6*	-2.4
CCOc1ccc(OCCC(=O)NNC(=O)c2ccccc2Cl)cc1	3.1	0.8	3.5	-3.5	-0.8
